The values that follow come from ChEMBL document CHEMBL1139795, “Capped diaminopropionamide-glycine dipeptides are inhibitors of CC chemokine receptor 2 (CCR2)” (Bioorg Med Chem Lett, 2007).

In series [1] the target is T1, C-C chemokine receptor type 2 (Homo sapiens, UniProt P41597). Nature of the series: Displacement of [125]MCP1 from CCR2 in human PBMCs. In a few lines:
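Competition binding with 0.3 nM [125I]MCP-1 on human peripheral blood mononuclear cells at 23 °C. IC50 given as mean ± SD (n = 2) or mean ± SEM (n > 2). Single determinations are listed with n = 1.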
Target sequence in this assay (P41597 whole entry): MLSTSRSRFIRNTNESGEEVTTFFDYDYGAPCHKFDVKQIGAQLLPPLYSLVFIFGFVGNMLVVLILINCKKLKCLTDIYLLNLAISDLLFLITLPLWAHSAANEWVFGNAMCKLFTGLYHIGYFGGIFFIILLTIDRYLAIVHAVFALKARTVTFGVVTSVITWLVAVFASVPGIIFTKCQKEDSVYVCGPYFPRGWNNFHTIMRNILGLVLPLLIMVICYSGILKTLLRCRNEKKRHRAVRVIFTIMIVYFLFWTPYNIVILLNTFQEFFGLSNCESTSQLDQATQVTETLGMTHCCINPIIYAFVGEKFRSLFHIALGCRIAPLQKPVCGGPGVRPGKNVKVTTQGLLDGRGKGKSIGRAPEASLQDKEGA

Series [2] has as its target T1, C-C chemokine receptor type 2. The series is described as follows: Antagonist activity at CCR2 in THP1 cells assessed as inhibition of MCP1-induced Ca2+ flux. Type of series: functional, cell-based, THP-1.
Target sequence in this assay (P41597 whole entry): as above
For series [3], the target named is T2, C-C chemokine receptor type 3 (Homo sapiens, UniProt P51677).
T2 sequence (P51677 whole entry): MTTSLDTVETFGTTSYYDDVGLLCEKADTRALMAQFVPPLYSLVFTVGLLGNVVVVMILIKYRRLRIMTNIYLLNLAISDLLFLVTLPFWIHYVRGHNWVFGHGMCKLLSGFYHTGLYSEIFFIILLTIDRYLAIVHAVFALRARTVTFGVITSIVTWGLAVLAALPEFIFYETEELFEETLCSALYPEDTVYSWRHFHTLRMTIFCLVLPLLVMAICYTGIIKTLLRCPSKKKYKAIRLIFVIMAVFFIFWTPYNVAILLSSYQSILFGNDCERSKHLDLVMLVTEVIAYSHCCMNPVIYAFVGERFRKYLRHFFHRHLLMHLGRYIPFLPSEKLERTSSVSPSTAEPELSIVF
The series is described as follows: Displacement of [125I]eotaxin from human CCR3 expressed in CHO cells. Type of series: cell-based. An outline of the steps: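 Binding of 0.15 nM [125I]eotaxin to CHO cells expressing human CCR3. Data are a single determination, mean ± SD (n = 2), or mean ± SEM (n indicated). ">" means less than 50% response at the stated concentration.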

The target in series [4] is T3, C-C chemokine receptor type 1 (Homo sapiens) (UniProt P32246).
T3 sequence (whole entry): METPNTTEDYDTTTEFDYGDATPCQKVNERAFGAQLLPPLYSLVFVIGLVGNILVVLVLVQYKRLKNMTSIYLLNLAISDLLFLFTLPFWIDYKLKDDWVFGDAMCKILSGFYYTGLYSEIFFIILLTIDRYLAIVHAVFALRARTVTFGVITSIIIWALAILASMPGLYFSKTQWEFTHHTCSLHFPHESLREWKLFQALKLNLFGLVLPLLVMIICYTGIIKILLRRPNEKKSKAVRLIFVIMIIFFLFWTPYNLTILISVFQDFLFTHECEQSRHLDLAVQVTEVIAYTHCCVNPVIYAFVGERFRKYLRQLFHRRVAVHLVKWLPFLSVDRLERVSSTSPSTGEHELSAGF
The series is described as follows: Inhibition of CCR1 at 10 uM.

In series [5] the target is T1, C-C chemokine receptor type 2. Nature of the series: Displacement of [125]MCP1 from CCR2 in human PBMCs at 10 uM. An outline of the steps:
(§1)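 Human PBMCs were incubated with 0.3 nM [125I]MCP-1 at 23 °C. Percent inhibition of binding was measured at one fixed inhibitor concentration, n = 1.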
Target sequence in this assay (P41597 whole entry, looked up): as the sequence (P41597 whole entry) above

For series [6] the target is unchanged. Nature of the series: Displacement of [125]MCP1 from CCR2 in human PBMCs at 1 uM. In a few lines:
as §1
Target sequence in this assay (P41597 whole entry, looked up): as the sequence (P41597 whole entry) above

Series [7] concerns the target Histamine H2 receptor (Homo sapiens) (UniProt P25021). The series is described as follows: Inhibition of histamine H2 receptor at 10 uM.
In series [8] the target is Sigma non-opioid intracellular receptor 1 (Homo sapiens) (UniProt Q99720). The series is described as follows: Inhibition of sigma 1 receptor at 10 uM.
In series [9] the target is C-C chemokine receptor type 5 (Homo sapiens) (UniProt P51681). Nature of the series: Inhibition of CCR5 receptor at 10 uM.
Series [10] deals with Mu-type opioid receptor (Homo sapiens) (UniProt P35372). Nature of the series: Inhibition of opiate mu receptor at 10 uM.
For the next series, the species on record is Homo sapiens. The series is described as follows: Inhibition of sodium channel at 10 uM.
A further series has as its target L-type calcium channel (Homo sapiens, UniProt O60840+Q01668+Q13698+Q13936). Nature of the series: Inhibition of L-type calcium channel at 10 uM.

Molecules are shown by their SMILES. Bounds are passed on as bounds.

Chain of Mu-type opioid receptor (Homo sapiens) (P35372 whole entry): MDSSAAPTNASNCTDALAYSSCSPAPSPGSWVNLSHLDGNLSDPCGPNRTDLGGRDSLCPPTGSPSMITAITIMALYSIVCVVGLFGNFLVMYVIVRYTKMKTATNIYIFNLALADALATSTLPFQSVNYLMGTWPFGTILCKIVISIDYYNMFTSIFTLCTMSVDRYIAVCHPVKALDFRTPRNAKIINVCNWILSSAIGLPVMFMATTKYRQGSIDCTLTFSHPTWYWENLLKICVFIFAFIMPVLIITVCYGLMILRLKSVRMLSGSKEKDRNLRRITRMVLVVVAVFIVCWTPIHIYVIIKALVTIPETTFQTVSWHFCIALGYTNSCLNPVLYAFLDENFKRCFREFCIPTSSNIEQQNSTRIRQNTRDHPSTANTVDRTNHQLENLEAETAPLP
Chain of Histamine H2 receptor (Homo sapiens) (P25021 whole entry): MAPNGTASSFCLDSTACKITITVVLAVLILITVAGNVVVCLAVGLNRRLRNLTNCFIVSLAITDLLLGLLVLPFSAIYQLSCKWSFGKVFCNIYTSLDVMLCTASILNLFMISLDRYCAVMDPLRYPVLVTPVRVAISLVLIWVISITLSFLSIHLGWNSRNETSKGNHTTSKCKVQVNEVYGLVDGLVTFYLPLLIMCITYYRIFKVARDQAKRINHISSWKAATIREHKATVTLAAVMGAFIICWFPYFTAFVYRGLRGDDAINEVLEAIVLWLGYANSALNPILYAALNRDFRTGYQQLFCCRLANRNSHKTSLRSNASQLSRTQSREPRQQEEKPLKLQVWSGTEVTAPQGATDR
Chain of Sigma non-opioid intracellular receptor 1 (Homo sapiens) (Q99720 whole entry): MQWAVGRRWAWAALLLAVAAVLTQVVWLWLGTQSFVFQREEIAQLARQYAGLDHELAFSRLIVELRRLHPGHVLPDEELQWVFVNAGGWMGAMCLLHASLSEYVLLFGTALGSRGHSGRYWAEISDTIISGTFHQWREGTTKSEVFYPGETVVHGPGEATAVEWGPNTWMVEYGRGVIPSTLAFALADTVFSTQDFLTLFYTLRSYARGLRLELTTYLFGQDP
Chain of C-C chemokine receptor type 5 (Homo sapiens) (P51681 whole entry, looked up): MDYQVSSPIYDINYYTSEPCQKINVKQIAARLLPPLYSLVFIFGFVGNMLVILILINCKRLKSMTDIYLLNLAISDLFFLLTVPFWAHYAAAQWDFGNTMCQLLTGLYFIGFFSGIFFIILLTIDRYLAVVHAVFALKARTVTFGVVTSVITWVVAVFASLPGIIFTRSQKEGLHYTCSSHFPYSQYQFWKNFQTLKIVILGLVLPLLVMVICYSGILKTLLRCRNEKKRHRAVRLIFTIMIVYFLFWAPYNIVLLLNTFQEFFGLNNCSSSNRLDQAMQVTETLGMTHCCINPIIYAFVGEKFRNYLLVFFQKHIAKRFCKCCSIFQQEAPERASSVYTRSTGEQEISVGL

On to `Cc1ccc(CNC[C@H](NC(=O)CNC(=O)c2cc(C(F)(F)F)ccc2NC(=O)NC(C)C)C(=O)NC(C)(C)C)c(C)c1`, for which the IC50 in series [1] came to 15 nM; in [2] it was 58 nM; in series [3] it was 10000 nM. Further, the inhibition in series [4] is less than 30%.

Compound `Cc1ccc(CNC[C@@H](NC(=O)CNC(=O)c2cccc(C(F)(F)F)c2)C(=O)O)c(C)c1` registered an Activity in [5] of 31%. In series [4], this compound returned an inhibition of less than 30%.

As to `CCNC(=O)[C@@H](NC(=O)CNC(=O)c1cccc(C(F)(F)F)c1)[C@H](C)NCc1ccc(C)cc1C`, in [5], the Activity was determined as 2%. Moreover, the inhibition in series [4] was less than 30%.

With `Cc1ccc(CNC[C@H](NC(=O)CNC(=O)c2cccc(C(F)(F)F)c2)C(=O)NC(C)(C)C)cc1F`, in series [6], the Activity is 27%. Moreover, in series [4], the inhibition was less than 30%.

In series [5], `Cc1ccc(CNC[C@H](C)NC(=O)CNC(=O)c2cccc(C(F)(F)F)c2)c(C)c1` displayed an Activity of 35%. Moreover, in [4], the inhibition was less than 30%.

`Cc1ccc(CNC[C@H](NC(=O)CNC(=O)c2cc(N)cc(C(F)(F)F)c2)C(=O)NC(C)(C)C)c(C)c1`: the values for the IC50 in series [1], in series [2] and in series [3] were 23 nM, 52 nM and greater than 10000 nM, respectively. Further, the inhibition in series [4] is less than 30%.

For the compound `Cc1ccc(CNC[C@H](NC(=O)CNC(=O)c2cc(C(F)(F)F)ccc2NCc2ccccc2)C(=O)NC(C)(C)C)c(C)c1`, the IC50 was 19 nM in series [1], 57 nM in [2] and greater than 10000 nM in series [3]. This compound also came in with an inhibition in [4] of less than 30%.

The compound `Cc1ccc(CNC[C@H](NC(=O)CNC(=O)c2cc(NC(=O)C3CCCCC3)cc(C(F)(F)F)c2)C(=O)NC(C)(C)C)c(C)c1` yielded an Activity in series [6] of 25%. In series [4], this compound yielded an inhibition of less than 30%.

Take `Cc1ccc(CNC[C@H](NC(=O)[C@@H](C)NC(=O)c2cccc(C(F)(F)F)c2)C(N)=O)c(C)c1`: the Activity in [5] worked out at 40%. In [4], this compound gave an inhibition of less than 30%.

In the case of `Cc1ccc(CNC[C@H](NC(=O)CNC(=O)c2cccc(C(F)(F)F)c2)C(N)=O)c(C)c1`, the IC50 was 66 nM in series [1], 69 nM in [2] and greater than 10000 nM in series [3]. Also, the inhibition in series [4] is less than 30%.

In series [6], `COC(=O)c1ccc(CNC[C@H](NC(=O)CNC(=O)c2cccc(C(F)(F)F)c2)C(=O)NC(C)(C)C)cc1` came in with an Activity of 20%. The compound further returned an inhibition in [4] of less than 30%.

In the case of `COc1ccc(CNC[C@H](NC(=O)CNC(=O)c2cccc(C(F)(F)F)c2)C(=O)NC(C)(C)C)c(OC)c1`, the Activity in series [6] stood at 37%. Besides, the inhibition in [4] is less than 30%.

With `CC(C)(C)NC(=O)[C@H](CNCc1ccc(-c2ccccc2)cc1)NC(=O)CNC(=O)c1cccc(C(F)(F)F)c1`, in series [6], the Activity is 30%. Besides, the inhibition in [4] was less than 30%.

In series [6], `Cc1ccc(CN(C)C[C@H](NC(=O)CNC(=O)c2cccc(C(F)(F)F)c2)C(=O)NC(C)(C)C)c(C)c1` displayed an Activity of 12%. The inhibition in [4] is less than 30%.

For the compound `Cc1ccc(CNC[C@H](NC(=O)CNC(=O)c2cc(C(F)(F)F)ccc2N)C(=O)NC(C)(C)C)c(C)c1`, the IC50 in [1] worked out at 11 nM; in series [2], 8 nM; in [3], 750 nM. Moreover, the inhibition is less than 30% in series [4]; greater than 70% in [7]; greater than 70% in series [8]; greater than 70% in series [9]; greater than 70% in [10]; greater than 70% in the series filed under Homo sapiens. For the same compound, on L-type calcium channel, the inhibition at 10 µM was greater than 70%.

As for `CCNc1ccc(C(F)(F)F)cc1C(=O)NCC(=O)N[C@@H](CNCc1ccc(C)cc1C)C(=O)NC(C)(C)C`, the IC50 in series [1] is 13 nM; in [2], 84 nM; in series [3], greater than 10000 nM. For the same compound, in series [4], the inhibition is less than 30%.

In the case of `Cc1ccc(CNC[C@@H](NC(=O)CNC(=O)c2cccc(C(F)(F)F)c2)C(C)C)c(C)c1`, in series [5], the Activity came out at 20%. Moreover, in series [4], the inhibition was less than 30%.

For `CCNC(=O)[C@H](CNCc1ccc(C)cc1C)NC(=O)CCC(=O)c1cccc(C(F)(F)F)c1`, the Activity in series [5] was found to be 7%. This compound yielded an inhibition in series [4] of less than 30%.

Turning to `CCNc1cc(C(=O)NCC(=O)N[C@@H](CNCc2ccc(C)cc2C)C(=O)NC(C)(C)C)cc(C(F)(F)F)c1`, the IC50 in [1] was 19 nM; in series [2], 58 nM; in series [3], greater than 10000 nM. The same compound had an inhibition in [4] of less than 30%.

`Cc1ccc(CNC[C@H](NC(=O)CNC(=O)c2cccc(C(F)(F)F)c2)C(=O)NC(C)(C)C)c(C)c1`: the figures for the IC50 in series [1], in series [2] and in series [3] were 48 nM, 52 nM and greater than 10000 nM, respectively. The inhibition in series [4] is less than 30%.

For `CCc1ccc(CNC[C@H](NC(=O)CNC(=O)c2cccc(C(F)(F)F)c2)C(=O)NC(C)(C)C)c(C)c1`, in series [1], the IC50 worked out at 36 nM. Also, in [4], the inhibition is less than 30%.

In the case of `Cc1ccc(CNC[C@H](CO)NC(=O)CNC(=O)c2cccc(C(F)(F)F)c2)c(C)c1`, the IC50 in series [1] amounted to 2200 nM. In series [4], this compound displayed an inhibition of less than 30%.

Compound `CCC(C)(C)NC(=O)[C@H](CNCc1ccc(C)cc1C)NC(=O)CNC(=O)c1cccc(C(F)(F)F)c1` returned a 50% inhibitory concentration (IC50) in [1] of 120 nM. Moreover, in series [4], the inhibition is less than 30%.

Take `Cc1ccc(CNC[C@H](NC(=O)[C@H](C)NC(=O)c2cccc(C(F)(F)F)c2)C(N)=O)c(C)c1`: the Activity in series [5] is 9%. In series [4], this compound came in with an inhibition of less than 30%.

Compound `Cc1ccc(CNC[C@H](NC(=O)CNC(=O)c2cc(C(F)(F)F)ccc2NC(=O)C2CCCCC2)C(=O)NC(C)(C)C)c(C)c1` displayed an IC50 in series [1] of 90 nM. This compound displayed an inhibition in [4] of less than 30%.
